# ChEMBL document CHEMBL1135501, “Synthesis and biological evaluation at nicotinic acetylcholine receptors of N-arylalkyl- and N-aryl-7-azabicyclo[2.2.1]heptanes” (J Med Chem, 2002)
# Key:
# [1] = target: T1, Neuronal acetylcholine receptor; alpha4/beta2 (Rattus norvegicus) (UniProt P09483+P12390); assay: In vitro inhibition of [3H]cytisine binding in rat brain tissue at Nicotinic acetylcholine receptor alpha4-beta2 at 100 uM; format: tissue-based
# [2] = target: T2, Neuronal acetylcholine receptor; alpha4/beta2 (Rattus norvegicus, UniProt P09483+P12390); assay: In vitro binding affinity by inhibiting [3H]cytisine binding in rat brain tissue at Nicotinic acetylcholine receptor alpha4-beta2; format: tissue-based
# T2 sequence (P09483 whole entry): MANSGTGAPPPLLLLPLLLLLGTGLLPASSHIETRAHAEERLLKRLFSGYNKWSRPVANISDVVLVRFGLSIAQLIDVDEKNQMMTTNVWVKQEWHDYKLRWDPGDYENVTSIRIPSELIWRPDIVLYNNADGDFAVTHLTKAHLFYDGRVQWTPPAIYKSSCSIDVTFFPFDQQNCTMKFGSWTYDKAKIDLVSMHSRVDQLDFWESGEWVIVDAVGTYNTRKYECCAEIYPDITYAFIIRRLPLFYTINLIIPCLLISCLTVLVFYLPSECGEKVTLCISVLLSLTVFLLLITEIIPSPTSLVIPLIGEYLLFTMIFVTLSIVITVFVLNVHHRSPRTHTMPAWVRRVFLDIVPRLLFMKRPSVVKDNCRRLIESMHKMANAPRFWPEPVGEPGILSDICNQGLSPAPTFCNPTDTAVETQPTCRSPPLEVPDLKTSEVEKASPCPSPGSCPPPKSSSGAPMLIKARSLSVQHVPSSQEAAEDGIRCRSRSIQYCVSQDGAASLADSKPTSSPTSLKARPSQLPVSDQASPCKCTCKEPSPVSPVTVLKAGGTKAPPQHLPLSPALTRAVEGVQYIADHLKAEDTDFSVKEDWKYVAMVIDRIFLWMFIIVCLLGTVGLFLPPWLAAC
# T2 sequence (P12390 whole entry): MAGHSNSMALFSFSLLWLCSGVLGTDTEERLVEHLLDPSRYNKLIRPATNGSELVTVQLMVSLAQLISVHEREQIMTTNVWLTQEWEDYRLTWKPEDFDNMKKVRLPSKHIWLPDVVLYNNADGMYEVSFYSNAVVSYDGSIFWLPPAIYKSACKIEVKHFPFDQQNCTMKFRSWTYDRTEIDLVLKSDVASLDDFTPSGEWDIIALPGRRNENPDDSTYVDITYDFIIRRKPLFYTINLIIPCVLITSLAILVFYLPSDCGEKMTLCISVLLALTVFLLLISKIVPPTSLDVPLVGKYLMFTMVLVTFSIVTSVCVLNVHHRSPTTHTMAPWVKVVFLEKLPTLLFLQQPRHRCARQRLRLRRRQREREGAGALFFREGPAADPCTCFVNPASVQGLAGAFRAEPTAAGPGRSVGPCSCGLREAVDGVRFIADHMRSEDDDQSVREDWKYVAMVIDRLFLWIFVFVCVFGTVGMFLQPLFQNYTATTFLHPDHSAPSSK
# [3] = target: T2, Neuronal acetylcholine receptor; alpha4/beta2; assay: In vitro binding affinity by inhibiting [3H]dopamine release in rat brain tissue at Nicotinic acetylcholine receptor alpha4-beta2; format: functional, tissue-based
# [4] = target: T2, Neuronal acetylcholine receptor; alpha4/beta2; assay: in vitro binding affinity by inhibiting [3H]cytisine binding in rat brain tissue at Nicotinic acetylcholine receptor alpha4-beta2
# [5] = target: T1, Neuronal acetylcholine receptor; alpha4/beta2 (Rattus norvegicus); assay: In vitro inhibition of [3H]cytisine binding in rat brain tissue at Nicotinic acetylcholine receptor alpha4-beta2; format: tissue-based; conditions: concentration not given here
# How it was run: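 Membranes were spun at 35 000g and resuspended. They were preincubated on ice for 5 min with test drug, then given 3.5 nM [3H]cytisine for 90 min at 2 °C. Nonspecific binding was taken with 1 mM (-)-nicotine. Drug concentrations were run in triplicate, with filtration and scintillation counting.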
# [6] = target: T1, Neuronal acetylcholine receptor; alpha4/beta2 (Rattus norvegicus); assay: In vitro % inhibition of [3H]cytisine binding in rat brain tissue at Nicotinic acetylcholine receptor alpha4-beta2 at 100 uM; format: tissue-based
# Mus musculus [7] = assay: In vivo analgesic agonist activity after subcutaneous administration, using tail-flick assay; format: functional; conditions: sc
# How it was run: (§1)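 Male CD-1 mice (25-35 g) were dosed subcutaneously on the back at 10 mL/kg. Tail-flick latency to a focused light beam was read by photocell as the mean of two trials, with a 12 s cutoff. Percent effect was (test − baseline)/(12 − baseline latency). ED50 with CI95 came from nonlinear regression of dose-response curves.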
# Mus musculus [8] = assay: In vivo analgesic agonist activity after subcutaneous administration, using hotplate assay; format: functional; conditions: sc
# How it was run: (§2)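 Male CD-1 mice (25-35 g) were dosed subcutaneously on the back at 10 mL/kg. Hotplate held at 52 °C; latency was timed to hind-paw lick or jump. Percent effect was calculated as (test − baseline latency)/(12 − baseline latency). ED50 with CI95 came from nonlinear regression of dose-response curves.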
# Mus musculus [9] = assay: In vivo analgesic activity was measured in mouse upon subcutaneous administration using hotplate assay; format: functional; conditions: sc; how it was run: as §2
# [10] = target: T2, Neuronal acetylcholine receptor; alpha4/beta2; assay: In vitro binding affinity by inhibiting [3H]dopamine release in rat brain tissue at aNicotinic acetylcholine receptor alpha4-beta2; format: functional, tissue-based
# How it was run: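 Striatal slices (250 µm) from male Sprague-Dawley rats were loaded with 15 nM [3H]dopamine plus 0.1 mM ascorbic acid at 37 °C for 30 min in oxygenated Krebs-HEPES buffer pH 7.4, with domperidone present after loading. Slices were superfused with a 2 min test-drug pulse (S1), then 10 mM K+ for 2 min (S2). Five drug concentrations were used; S1/S2 fractional release ratios gave EC50.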
# Mus musculus [11] = assay: In vivo analgesic activity was measured in mouse upon subcutaneous administration using tail-flick assay; format: functional; conditions: sc; how it was run: as §1
compound,measurement,setting,value
c1ccc2c(N3C4CCC3CC4)cncc2c1,inhibition,[1],< 50%
c1ccc(CN2C3CCC2CC3)nc1,Ki,[2],31300 nM
O=c1cccc2n1C[C@@H]1CNC[C@H]2C1 [CYTISINICLINE],EC50,[3],8.8 nM
same,Ki,[4],4.2 nM
c1ccc(N2C3CCC2CC3)nc1,inhibition,[1],< 50%
c1cc(CN2C3CCC2CC3)ccn1,inhibition,[1],< 50%
c1ccc2nc(CN3C4CCC3CC4)ccc2c1,inhibition,[5],< 50%
c1ccc2ncc(N3C4CCC3CC4)cc2c1,inhibition,[1],< 50%
Cc1ccc(N2C3CCC2CC3)cc1,inhibition,[6],< 50%
Ic1ccc(N2C3CCC2CC3)nc1,inhibition,[1],< 50%
Clc1ccc(C2CC3CCC2N3)cn1 (stereo in doubt; 1) [EPIBATIDINE],ED50,Mus musculus [7],0.00046 mg/kg
same,ED50,Mus musculus [8],0.00072 mg/kg
c1cc(N2C3CCC2CC3)ccn1,inhibition,[1],< 50%
c1cncc(CCN2C3CCC2CC3)c1,Ki,[2],2230 nM
COc1ccc(N2C3CCC2CC3)cn1,inhibition,[1],< 50%
c1cncc(N2C3CCC2CC3)c1,inhibition,[1],< 50%
Clc1ccc(CN2C3CCC2CC3)cn1,EC50,[3],79 nM
same,Ki,[2],245 nM
same,ED50,Mus musculus [7],11.1 mg/kg
same,ED50,Mus musculus [8],12.2 mg/kg
c1cncc(CN2C3CCC2CC3)c1,ED50,Mus musculus [9],5.36 mg/kg
same,EC50,[10],1.4 nM
same,ED50,Mus musculus [11],12.4 mg/kg
same,Ki,[2],98 nM
